Values after ≈ are worked out from the molar mass of the structure shown.
Experiments:
[1] = system: DU-145; test: Cytotoxicity against human DU145 cells at 10 uM after 48 hrs […]; assay type: functional
[2] = system: A2058; test: Cytotoxicity against human A2058 cells at 10 uM after 48 hrs […]; assay type: functional
[3] = system: A2058; test: Cytotoxicity against human A2058 cells after 48 hrs by MTT assay; assay type: functional, cell-based; conditions: A2058, 48 h
Procedure, shortened: (§1)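 Cells cultured in RPMI-1640 or DMEM with 10% FBS and penicillin/streptomycin at 37 °C, 5% CO2, then seeded at 5,000/well and left overnight. Compound given at 0.1, 0.5, 1, 5, 10, 20 and 50 µM for 48 h with a DMSO vehicle control. Viability read by MTS formazan absorbance at 490 nm, in quadruplicate, and IC50 derived from the dose series.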

[4] = system: Plasmodium falciparum; test: Antimicrobial activity against chloroquine-resistant Plasmodium falciparum W2; assay type: functional, organism-based
Procedure, shortened: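 Chloroquine-resistant W2 strain tested, with chloroquine as positive control; IC50 reported in µg/mL.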

[5] = system: DU-145; test: Cytotoxicity against human DU145 cells after 48 hrs by MTT assay; assay type: functional, cell-based; conditions: DU-145, 48 h; procedure, shortened: as §1
[6] = system: Mycobacterium tuberculosis; test: Antimycobacterial activity Mycobacterium tuberculosis H37Rv; assay type: functional, organism-based

Compound	Activity [1]	Activity [2]	IC50 [3]	IC50 [4]	IC50 [5]	IC50 [6]
CCCCCCCCCCCCCCCC[C@]1(C)C[C@@](C)(CC(=O)OC)OO1	38%	69%	> 10 µM	> 10 µg/mL	8 µM	
CCCCCCCCCCCCCCCC[C@@](C)(O)C[C@](C)(O)CC(=O)OC	81%	79%	> 10 µM	> 10 µg/mL	> 10 µM	
CCCCCCCCCCCCCCCC[C@]1(C)C[C@@](C)(O)CC(=O)O1	102%	60%	> 10 µM	> 10 µg/mL	> 10 µM	30 µg/mL (≈ 81.4 µM)
CCCCCCCCCCCCCCCC[C@@](C)(O)C[C@]1(C)OC(=O)C[C@@H]1O	79%	75%	24 µM	0.6 µg/mL (≈ 1.51 µM)	24 µM	13 µg/mL (≈ 32.6 µM)
CCCCCCCCCCCCCCCC[C@]1(C)C[C@]2(C)OC(=O)C[C@@H]2OO1	13%	8%	0.8 µM	0.3 µg/mL (≈ 0.756 µM)	2 µM	68 µg/mL (≈ 171 µM)
C[C@@](O)(CCCCCCCCCc1ccc(O)cc1)C[C@]1(C)OC(=O)C[C@@H]1O	95%	81%	> 10 µM	7 µg/mL (≈ 17.8 µM)	> 10 µM	
CC/C=C/C=C/C=C/CCCCCCCC[C@]1(C)C[C@@](C)(CC(=O)OC)OO1 [EPIPLAKINIC ACID F METHYL ESTER]	92%	86%	> 10 µM	4 µg/mL (≈ 10.2 µM)	> 10 µM	62 µg/mL (≈ 158 µM)
CC/C=C/C=C/C=C/CCCCCCCC[C@@]1(C)C[C@](C)(CC(=O)O)OO1 [EPIPLAKINIC ACID F]	15%	51%	> 10 µM	3 µg/mL (≈ 7.92 µM)	1 µM	92 µg/mL (≈ 243 µM)
C[C@]1(CC(=O)O)C[C@@](C)(CCCCCCCCC(=O)O)OO1 [EPIPLAKINIDIOIC ACID]	31%	23%	3 µM	0.3 µg/mL (≈ 0.948 µM)	4 µM	
C[C@@]1(CCCCCCCCCc2ccc(O)cc2)C[C@]2(C)OC(=O)C[C@@H]2OO1 [PLAKORTOLIDE F]	62%	71%	> 10 µM		> 10 µM	59 µg/mL (≈ 151 µM)
CC/C=C/C=C/C=C/CCCCCCCC[C@]1(C)C[C@]2(C)OC(=O)C[C@@H]2OO1 [PLAKORTOLIDE J]	112%	106%	> 10 µM	> 10 µg/mL	> 10 µM	71 µg/mL (≈ 182 µM)
